Results reported in ChEMBL document CHEMBL1125291, “New 8-(trifluoromethyl)-substituted quinolones. The benefits of the 8-fluoro group with reduced phototoxic risk” (1992).
≈ marks a conversion by molar mass, not a printed value. Where “and” joins values, the source holds several entries; their conditions need not be identical. Equal entries are not always repeated.

Species on record: Mus musculus
Test: Dose which has no effect to induce phototoxic reaction in 50% of mice by probit method.
Assay type: functional
Conditions: not given

SMILES | No effect dose
NC1CCN(c2c(F)cc3c(=O)c(C(=O)O)cn(C4CC4)c3c2C(F)(F)F)C1 (centres undefined) | 300 mg/kg
CCn1cc(C(=O)O)c(=O)c2cc(F)c(N3CCNCC3)cc21 [NORFLOXACIN] | 300 mg/kg and 100 mg/kg

Tested on: Pseudomonas aeruginosa
Test: Minimum inhibitory concentration (MIC) against gram negative bacteria Pseudomonas aeruginosa UI-18.
Assay type: functional
Conditions: Pseudomonas aeruginosa; read-out: MIC
Method in brief: (§1)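 MICs were determined by standard broth microtitration against 11 Gram-positive and Gram-negative organisms, in µg/mL. Values come from duplicate or triplicate experiments and are accurate to ±50%.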

SMILES | MIC [µg/mL]
NC1CCN(c2c(F)cc3c(=O)c(C(=O)O)cn(C4CC4)c3c2C(F)(F)F)C1 (centres undefined) | 1.6 (≈ 4.01 µM)
CCn1cc(C(=O)O)c(=O)c2cc(F)c(N3CCNCC3)cc21 [NORFLOXACIN] | 0.2 (≈ 0.626 µM)

Tested on: Klebsiella pneumoniae
Test: Minimum inhibitory concentration (MIC) against gram negative bacteria Klebsiella pneumoniae MGH-2.
Assay type: functional
Conditions: Klebsiella pneumoniae; read-out: MIC
Method in brief: as §1

SMILES | MIC [µg/mL]
NC1CCN(c2c(F)cc3c(=O)c(C(=O)O)cn(C4CC4)c3c2C(F)(F)F)C1 (centres undefined) | 0.2 (≈ 0.501 µM)
CCn1cc(C(=O)O)c(=O)c2cc(F)c(N3CCNCC3)cc21 [NORFLOXACIN] | 0.05 (≈ 0.157 µM)

Species on record: Mus musculus
Test: Number of mice which show positive phototoxic reaction in 5 mice
Assay type: functional
Conditions: not given

SMILES | No. of pos rxns
NC1CCN(c2c(F)cc3c(=O)c(C(=O)O)cn(C4CC4)c3c2C(F)(F)F)C1 (centres undefined) | 0

Tested on: Streptococcus pyogenes
Test: Minimum inhibitory concentration (MIC) against gram positive bacteria Streptococcus pyogenes C-203.
Assay type: functional
Conditions: Streptococcus pyogenes; read-out: MIC
Method in brief: as §1

SMILES | MIC [µg/mL]
NC1CCN(c2c(F)cc3c(=O)c(C(=O)O)cn(C4CC4)c3c2C(F)(F)F)C1 (centres undefined) | 0.4 (≈ 1 µM)
CCn1cc(C(=O)O)c(=O)c2cc(F)c(N3CCNCC3)cc21 [NORFLOXACIN] | 0.8 (≈ 2.51 µM)

Tested on: Pseudomonas aeruginosa
Test: In vivo efficacy (s.c.) against Pseudomonas aeruginosa in mouse protection test
Assay type: functional
Conditions: Pseudomonas aeruginosa, sc; read-out: PD50
Method in brief: (§2)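 Acute lethal systemic infections in female Charles River CD-1 mice. A single dose was given at challenge, orally by gavage or by subcutaneous injection. PD50 (median protective dose, mg/kg) was determined.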

SMILES | ED50 [mg/kg]
NC1CCN(c2c(F)cc3c(=O)c(C(=O)O)cn(C4CC4)c3c2C(F)(F)F)C1 (centres undefined) | 23
CCn1cc(C(=O)O)c(=O)c2cc(F)c(N3CCNCC3)cc21 [NORFLOXACIN] | 11

Species on record: Mus musculus
Test: Days of the first positive reaction in […] mice.
Assay type: functional
Conditions: not given
Method in brief: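 Phototoxic skin reaction test in depilated female CD-1 mice. A single oral dose (gavage) or subcutaneous dose was given, followed 1 h later by 3 h of UVA exposure (320–400 nm). The regimen was repeated for up to 4 consecutive days, with initial doses of 30, 100 and 300 mg/kg. PTD50 was derived by the probit method. The first day of positive reaction and the no-effect dose were taken from the raw data.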

SMILES | Day of first positve reaction
NC1CCN(c2c(F)cc3c(=O)c(C(=O)O)cn(C4CC4)c3c2C(F)(F)F)C1 (centres undefined) | 0

Tested on: Escherichia coli
Test: In vivo efficacy in mouse protection test in Escherichia coli Vogel administered by subcutaneous injection.
Assay type: functional
Conditions: Escherichia coli, sc; read-out: PD50
Method in brief: as §2

SMILES | ED50 [mg/kg]
NC1CCN(c2c(F)cc3c(=O)c(C(=O)O)cn(C4CC4)c3c2C(F)(F)F)C1 (centres undefined) | 1.4
CCn1cc(C(=O)O)c(=O)c2cc(F)c(N3CCNCC3)cc21 [NORFLOXACIN] | 0.6

Tested on: Escherichia coli
Test: In vivo efficacy in mouse protection test in Escherichia coli Vogel dose administered orally by gavage.
Assay type: functional
Conditions: Escherichia coli, po; read-out: PD50
Method in brief: as §2

SMILES | ED50 [mg/kg]
NC1CCN(c2c(F)cc3c(=O)c(C(=O)O)cn(C4CC4)c3c2C(F)(F)F)C1 (centres undefined) | 2.9
CCn1cc(C(=O)O)c(=O)c2cc(F)c(N3CCNCC3)cc21 [NORFLOXACIN] | 4

Tested on: Escherichia coli
Test: Minimum inhibitory concentration (MIC) against gram negative bacteria Escherichia coli Vogel.
Assay type: functional
Conditions: Escherichia coli; read-out: MIC
Method in brief: as §1

SMILES | MIC [µg/mL]
NC1CCN(c2c(F)cc3c(=O)c(C(=O)O)cn(C4CC4)c3c2C(F)(F)F)C1 (centres undefined) | 0.05 (≈ 0.125 µM)
CCn1cc(C(=O)O)c(=O)c2cc(F)c(N3CCNCC3)cc21 [NORFLOXACIN] | 0.025 (≈ 0.0783 µM)

Tested on: Streptococcus pneumoniae
Test: In vivo efficacy (orally) against Streptococcus pneumoniae SV-1 in mouse protection test
Assay type: functional
Conditions: Streptococcus pneumoniae, po; read-out: PD50
Method in brief: as §2

SMILES | ED50 [mg/kg]
NC1CCN(c2c(F)cc3c(=O)c(C(=O)O)cn(C4CC4)c3c2C(F)(F)F)C1 (centres undefined) | 25
CCn1cc(C(=O)O)c(=O)c2cc(F)c(N3CCNCC3)cc21 [NORFLOXACIN] | > 100

Tested on: Staphylococcus aureus
Test: Minimum inhibitory concentration (MIC) against gram positive bacteria Staphylococcus aureus UC-76.
Assay type: functional
Conditions: Staphylococcus aureus; read-out: MIC
Method in brief: as §1

SMILES | MIC [µg/mL]
NC1CCN(c2c(F)cc3c(=O)c(C(=O)O)cn(C4CC4)c3c2C(F)(F)F)C1 (centres undefined) | 0.05 (≈ 0.125 µM)
CCn1cc(C(=O)O)c(=O)c2cc(F)c(N3CCNCC3)cc21 [NORFLOXACIN] | 0.05 (≈ 0.157 µM)

Tested on: not listed separately
Test: Minimum inhibitory concentration (MIC) against gram negative bacteria Prot. rettgeri M-1771.
Assay type: functional, Providencia rettgeri
Conditions: Providencia rettgeri; read-out: MIC
Method in brief: as §1

SMILES | MIC [µg/mL]
NC1CCN(c2c(F)cc3c(=O)c(C(=O)O)cn(C4CC4)c3c2C(F)(F)F)C1 (centres undefined) | 0.4 (≈ 1 µM)
CCn1cc(C(=O)O)c(=O)c2cc(F)c(N3CCNCC3)cc21 [NORFLOXACIN] | 0.025 (≈ 0.0783 µM)

Tested on: not listed separately
Test: Number of mice which show positive phototoxic reaction in 5 mice at peroral dose
Assay type: functional, Mus musculus
Conditions: not given
Method in brief: (§3)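 Depilated female CD-1 mice got a single oral (gavage) or subcutaneous dose, then UVA (320–400 nm) exposure for 3 h starting 1 h post-dose. This was repeated for up to 4 consecutive days. Initial doses were 30, 100 and 300 mg/kg. PTD50 was derived by probit. First day of positive reaction and no-effect dose were taken from the raw data.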

SMILES | No. of pos rxns
CCn1cc(C(=O)O)c(=O)c2cc(F)c(N3CCNCC3)cc21 [NORFLOXACIN] | 0

Tested on: Mus musculus
Test: Maximum tolerance dose was measured for phototoxic skin reaction by po administration
Assay type: functional
Conditions: not given

SMILES | MTD [mg/kg]
NC1CCN(c2c(F)cc3c(=O)c(C(=O)O)cn(C4CC4)c3c2C(F)(F)F)C1 (centres undefined) | 300
CCn1cc(C(=O)O)c(=O)c2cc(F)c(N3CCNCC3)cc21 [NORFLOXACIN] | 300

Tested on: Pseudomonas aeruginosa
Test: In vivo efficacy (orally) against Pseudomonas aeruginosa in mouse protection test
Assay type: functional
Conditions: Pseudomonas aeruginosa, po; read-out: PD50
Method in brief: as §2

SMILES | ED50 [mg/kg]
NC1CCN(c2c(F)cc3c(=O)c(C(=O)O)cn(C4CC4)c3c2C(F)(F)F)C1 (centres undefined) | 53
CCn1cc(C(=O)O)c(=O)c2cc(F)c(N3CCNCC3)cc21 [NORFLOXACIN] | 76

Tested on: Enterococcus faecalis
Test: Minimum inhibitory concentration (MIC) against gram positive bacteria Streptococcus faecalis MGH-2.
Assay type: functional
Conditions: Enterococcus faecalis; read-out: MIC
Method in brief: as §1

SMILES | MIC [µg/mL]
NC1CCN(c2c(F)cc3c(=O)c(C(=O)O)cn(C4CC4)c3c2C(F)(F)F)C1 (centres undefined) | 0.4 (≈ 1 µM)
CCn1cc(C(=O)O)c(=O)c2cc(F)c(N3CCNCC3)cc21 [NORFLOXACIN] | 1.6 (≈ 5.01 µM)

Tested on: Staphylococcus aureus
Test: Minimum inhibitory concentration (MIC) against gram positive bacteria Staphylococcus aureus H-228.
Assay type: functional
Conditions: Staphylococcus aureus; read-out: MIC
Method in brief: as §1

SMILES | MIC [µg/mL]
NC1CCN(c2c(F)cc3c(=O)c(C(=O)O)cn(C4CC4)c3c2C(F)(F)F)C1 (centres undefined) | 0.1 (≈ 0.25 µM)
CCn1cc(C(=O)O)c(=O)c2cc(F)c(N3CCNCC3)cc21 [NORFLOXACIN] | 0.8 (≈ 2.51 µM)

Tested on: Streptococcus pyogenes
Test: In vivo efficacy (orally) against Streptococcus pyogenes C-203 in mouse protection test
Assay type: functional
Conditions: Streptococcus pyogenes, po; read-out: PD50
Method in brief: as §2

SMILES | ED50 [mg/kg]
NC1CCN(c2c(F)cc3c(=O)c(C(=O)O)cn(C4CC4)c3c2C(F)(F)F)C1 (centres undefined) | 32
CCn1cc(C(=O)O)c(=O)c2cc(F)c(N3CCNCC3)cc21 [NORFLOXACIN] | > 100

Tested on: Streptococcus pneumoniae
Test: In vivo efficacy (s.c.) against Streptococcus pneumoniae SV-1 in mouse protection test
Assay type: functional
Conditions: Streptococcus pneumoniae, sc; read-out: PD50
Method in brief: as §2

SMILES | ED50 [mg/kg]
NC1CCN(c2c(F)cc3c(=O)c(C(=O)O)cn(C4CC4)c3c2C(F)(F)F)C1 (centres undefined) | 26
CCn1cc(C(=O)O)c(=O)c2cc(F)c(N3CCNCC3)cc21 [NORFLOXACIN] | 150

Tested on: Streptococcus pyogenes
Test: In vivo efficacy (s.c.) against Streptococcus pyogenes C-203 in mouse protection test
Assay type: functional
Conditions: Streptococcus pyogenes, sc; read-out: PD50
Method in brief: as §2

SMILES | ED50 [mg/kg]
NC1CCN(c2c(F)cc3c(=O)c(C(=O)O)cn(C4CC4)c3c2C(F)(F)F)C1 (centres undefined) | 26
CCn1cc(C(=O)O)c(=O)c2cc(F)c(N3CCNCC3)cc21 [NORFLOXACIN] | 45

Tested on: not listed separately
Test: Number of mice which show positive phototoxic reaction in 5 mice at subcutaneous dose
Assay type: functional, Mus musculus
Conditions: not given
Method in brief: as §3

SMILES | No. of pos rxns
CCn1cc(C(=O)O)c(=O)c2cc(F)c(N3CCNCC3)cc21 [NORFLOXACIN] | 5

Species on record: Mus musculus
Test: Dose required to induce phototoxic reaction in 50% of mice by probit method at different dosage forms.
Assay type: functional
Conditions: not given

SMILES | PTD50
NC1CCN(c2c(F)cc3c(=O)c(C(=O)O)cn(C4CC4)c3c2C(F)(F)F)C1 (centres undefined) | >300 mg/kg
CCn1cc(C(=O)O)c(=O)c2cc(F)c(N3CCNCC3)cc21 [NORFLOXACIN] | >300 mg/kg and 172 mg/kg

Tested on: Enterobacter cloacae
Test: Minimum inhibitory concentration (MIC) against gram negative bacteria Enterobacter cloacae MA-2646.
Assay type: functional
Conditions: not given

SMILES | MIC [µg/mL]
NC1CCN(c2c(F)cc3c(=O)c(C(=O)O)cn(C4CC4)c3c2C(F)(F)F)C1 (centres undefined) | 0.05 (≈ 0.125 µM)
CCn1cc(C(=O)O)c(=O)c2cc(F)c(N3CCNCC3)cc21 [NORFLOXACIN] | 0.1 (≈ 0.313 µM)

Tested on: Escherichia coli
Test: Minimum inhibitory concentration (MIC) against gram negative bacteria Escherichia coli H-560.
Assay type: functional
Conditions: Escherichia coli; read-out: MIC
Method in brief: as §1

SMILES | MIC [µg/mL]
NC1CCN(c2c(F)cc3c(=O)c(C(=O)O)cn(C4CC4)c3c2C(F)(F)F)C1 (centres undefined) | 0.025 (≈ 0.0626 µM)
CCn1cc(C(=O)O)c(=O)c2cc(F)c(N3CCNCC3)cc21 [NORFLOXACIN] | 0.1 (≈ 0.313 µM)

Tested on: Streptococcus pneumoniae
Test: Minimum inhibitory concentration (MIC) against gram positive bacteria Streptococcus pneumoniae SV-1.
Assay type: functional
Conditions: Streptococcus pneumoniae; read-out: MIC
Method in brief: as §1

SMILES | MIC [µg/mL]
NC1CCN(c2c(F)cc3c(=O)c(C(=O)O)cn(C4CC4)c3c2C(F)(F)F)C1 (centres undefined) | 0.4 (≈ 1 µM)
CCn1cc(C(=O)O)c(=O)c2cc(F)c(N3CCNCC3)cc21 [NORFLOXACIN] | 1.6 (≈ 5.01 µM)

Tested on: Mus musculus
Test: Maximum tolerance dose was measured for phototoxic skin reaction by sc administration
Assay type: functional
Conditions: not given
Method in brief: as §3

SMILES | MTD [mg/kg]
CCn1cc(C(=O)O)c(=O)c2cc(F)c(N3CCNCC3)cc21 [NORFLOXACIN] | 300
